Assay results reported in ChEMBL document CHEMBL4130598, “Discovery of New Sulfonamide Carbonic Anhydrase IX Inhibitors Incorporating Nitrogenous Bases” (ACS Med Chem Lett, 2017).
pKi: −log10 of the molar value. The source made the active and inactive calls. No cut-off for these calls is given here.

Tests used:
[1] = biological target: Carbonic anhydrase 9 (Homo sapiens, UniProt Q16790); experiment: Inhibition of human carbonic anhydrase 9 incubated for 15 mins by stopped flow CO2 hydrase assay
[2] = biological target: Carbonic anhydrase 1 (Homo sapiens, UniProt P00915); experiment: Inhibition of human carbonic anhydrase 1 incubated for 15 mins by stopped flow CO2 hydrase assay
[3] = system: HT-29; experiment: Cytotoxicity in human HT-29 cells assessed as cell mortality at 30 to 300 uM incubated for 16 hrs under normoxic conditions by MTT assay; type: functional
[4] = system: HT-29; experiment: Cytotoxicity in human HT-29 cells assessed as reduction in cell viability at 30 to 300 uM incubated for 16 hrs under hypoxic conditions by MTT assay
[5] = system: HT-29; experiment: Cytotoxicity in human HT-29 cells assessed as reduction in cell viability at 30 to 300 uM incubated for 16 hrs under normoxic conditions by MTT assay; type: functional, cell-based
In short: (§1)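 HT-29 human colon cancer cells seeded at 1 × 10^4 per well and exposed to 30−300 μM for 16 or 48 h, under normoxia (20% O2) or hypoxia (0.1% O2). Viability is given relative to untreated control set at 100%, as mean ± SEM of three experiments, with significance tested against 0 μM.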

[6] = system: HT-29; experiment: Cytotoxicity in human HT-29 cells assessed as reduction in cell viability at 30 to 300 uM incubated for 48 hrs under hypoxic conditions by MTT assay; type: functional; in short: as §1

Chain of Carbonic anhydrase 1 (P00915 whole entry): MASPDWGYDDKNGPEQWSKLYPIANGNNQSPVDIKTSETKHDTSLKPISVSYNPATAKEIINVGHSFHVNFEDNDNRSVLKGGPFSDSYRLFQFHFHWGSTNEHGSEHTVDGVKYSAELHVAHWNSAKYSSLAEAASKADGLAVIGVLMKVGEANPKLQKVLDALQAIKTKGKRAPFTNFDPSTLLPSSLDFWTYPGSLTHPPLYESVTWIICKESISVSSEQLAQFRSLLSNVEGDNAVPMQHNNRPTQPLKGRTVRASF

Structure (SMILES)	pKi [1]	also measured
NS(=O)(=O)c1cccc(NC(=O)Cn2ccc(=O)[nH]c2=O)c1	5.51	–
NS(=O)(=O)c1ccc(O)c(NC(=O)Cn2ccc(=O)[nH]c2=O)c1	6.36	–
Nc1ncnc2c1ncn2Cc1cn(-c2cccc(S(N)(=O)=O)c2)nn1	5.88	pKi [2]: < 5.00
Nc1ncnc2c1ncn2CC(=O)Nc1cccc(S(N)(=O)=O)c1	6.37	pKi [2]: < 5.00
CN(C)/C=N/c1ncnc2c1ncn2CC(=O)Nc1cccc(S(N)(=O)=O)c1	5.55	pKi [2]: < 5.00
CN(C)/C=N/c1ncnc2c1ncn2CC(=O)NCCc1ccc(S(N)(=O)=O)cc1	6.95	–
Nc1ncnc2c1ncn2CC(=O)Nc1ccc(S(N)(=O)=O)cc1	7.77	Activity [3]: 10 - 15%; Activity [4]: Active; Activity [5]: Active; Activity [6]: 25 - 30%
Nc1ncnc2c1ncn2CC(=O)NCCc1ccc(S(N)(=O)=O)cc1	7.94	Activity [3]: 10 - 15%; Activity [4]: inactive
Nc1ncnc2c1ncn2CCOc1ccc(S(N)(=O)=O)cc1	7.52	Activity [3]: 10 - 15%; Activity [4]: inactive; Activity [5]: Active; Activity [6]: 25 - 30%
NS(=O)(=O)c1ccc(CNC(=O)Cn2ccc(=O)[nH]c2=O)cc1	6.39	–
NS(=O)(=O)c1cccc(-n2cc(Cn3ccc(=O)[nH]c3=O)nn2)c1	6.34	–
CN(C)/C=N/c1ncnc2c1ncn2CC(=O)NCc1ccc(S(N)(=O)=O)cc1	6.78	–

Further compounds by rising pKi [1], results first:

pKi [1]	Structure (SMILES)	also measured
7.34	NS(=O)(=O)c1ccc(CCNC(=O)Cn2ccc(=O)[nH]c2=O)cc1	–
7.34	Nc1ncnc2c1ncn2CC(=O)NCc1ccc(S(N)(=O)=O)cc1	–
7.40	CN(C)/C=N/c1ncnc2c1ncn2CC(=O)Nc1ccc(S(N)(=O)=O)cc1	–
7.59	NS(=O)(=O)c1ccc(NC(=O)Cn2ccc(=O)[nH]c2=O)cc1	Activity [4]: inactive; Activity [5]: Active; Activity [6]: 25 - 30%
8.32	NS(=O)(=O)c1ccc(-n2cc(Cn3ccc(=O)[nH]c3=O)nn2)cc1	–
8.72	Nc1ncnc2c1ncn2Cc1cn(-c2ccc(S(N)(=O)=O)cc2)nn1	–
